Experimental data of several laboratories.
Each line is one published result; the experiments were not run side by side.
Observed: cell growth or viability

| SMILES | cell line | test | conditions | measurement | value |
| --- | --- | --- | --- | --- | --- |
| C[C@H](Nc1ccc2c(c1)OCCn1cc(N3C(=O)OC[C@H]3C(F)F)nc1-2)C(N)=O | BFTC-909 | ATP luminescence | 5 days | EC50 | 342 nM |
| CN(C)CCNC(=O)c1ccc(-c2nc3ccc4[nH]ncc4c3c3c2CCCCC3)cc1 | HCC827 | – | 72 h | GI50 | 3040 nM |
| Cc1nc(Nc2ncc(C(=O)Nc3c(C)cccc3Cl)s2)cc(N2CC[C@H](O)C2)n1 | KU812 | ATP luminescence | 10 µM, 72 h | inhibition | 97% |
| CCCn1cnc2ccc(-c3ccc(NC(=O)CC4CCC4)nc3)cc2c1=O | HCC827 | CCK-8 | 72 h | IC50 | 1210 nM |
| CN(C)CCNC(=O)c1ccc(-c2nc3ccc4[nH]ncc4c3c3c2CCCCC3)c(F)c1 | HCC827 | – | 72 h | GI50 | 985 nM |
| CCCCn1cnc2ccc(-c3ccc(NC(=O)Nc4ccc(C(F)(F)F)cc4)nc3)cc2c1=O | HCC827 | CCK-8 | 72 h | IC50 | > 10000 nM |
| Cc1nc(NC(=O)N2CCC[C@H]2C(N)=O)sc1-c1ccnc(C(C)(C)C(F)(F)F)c1 | BFTC-909 | ATP luminescence | 5 days | EC50 | 5560 nM |
| CCCCn1cnc2ccc(-c3ccc(NC(=O)NCCC)nc3)cc2c1=O | HCC827 | CCK-8 | 72 h | IC50 | > 10000 nM |
| CN(C)CCNC(=O)c1ccc(-c2nc3ccc4[nH]ncc4c3c3c2CCCC3)cc1 | HCC827 | – | 72 h | GI50 | 1040 nM |
